Test results as given in ChEMBL document CHEMBL4834477, “Synthesis and biological evaluation of novel purinyl quinazolinone derivatives as PI3Kδ-specific inhibitors for the treatment of hematologic malignancies” (Bioorg Med Chem, 2021).
The source made the active and inactive calls. The rule behind the calls is not given here.

Tests used:
[1] = Half life in Sprague-Dawley rat at 3 mg/kg, po measured for 24 hrs by LC-MS/MS analysis; assay type: ADME, organism-based; details: in vivo
Summary of the method: (§1)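 Sprague-Dawley rats dosed orally at 1 or 3 mg/kg, three animals per group. Blood sampled at 0.25, 0.5, 1, 2, 4, 8 and 24 h post-dose. Plasma separated by centrifugation, extracted and quantified by LC-MS/MS. PK parameters (Cmax, AUClast, Tmax, t1/2) derived by non-compartmental software.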

[2] = system: SU-DHL10; experiment: Induction of apoptosis in human SU-DHL-10 cells assessed as early apoptotic cells at 20 uM measured after 24 hrs by AnnexinV-FITC/PI staining based flowcytometry method (reference value: 6.32%); assay type: functional
Summary of the method: (§2)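 Cells exposed to 20 μM compound for 24 h, washed with cold PBS, and stained with Annexin V-FITC and propidium iodide for 15 min at room temperature. Viable, early apoptotic, late apoptotic and necrotic populations quantified by flow cytometry.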

[3] = AUC (last) in Sprague-Dawley rat at 3 mg/kg, po measured for 24 hrs by LC-MS/MS analysis; assay type: ADME, organism-based; parameters: route oral, time 24 hrs, dose 3 mg/kg; details: in vivo; summary of the method: as §1
[4] = biological target: T1, Phosphatidylinositol 4,5-bisphosphate 3-kinase catalytic subunit delta isoform (Homo sapiens) (UniProt O00329); experiment: Inhibition of PI3Kdelta in human MOLT-4 cells assessed as inhibition of AKT phosphorylation at Thr308 residue at 1 to 5 uM measured after 3 hrs by western blot assay; assay type: cell-based; details: dose 1-5 µM
T1 sequence (whole entry): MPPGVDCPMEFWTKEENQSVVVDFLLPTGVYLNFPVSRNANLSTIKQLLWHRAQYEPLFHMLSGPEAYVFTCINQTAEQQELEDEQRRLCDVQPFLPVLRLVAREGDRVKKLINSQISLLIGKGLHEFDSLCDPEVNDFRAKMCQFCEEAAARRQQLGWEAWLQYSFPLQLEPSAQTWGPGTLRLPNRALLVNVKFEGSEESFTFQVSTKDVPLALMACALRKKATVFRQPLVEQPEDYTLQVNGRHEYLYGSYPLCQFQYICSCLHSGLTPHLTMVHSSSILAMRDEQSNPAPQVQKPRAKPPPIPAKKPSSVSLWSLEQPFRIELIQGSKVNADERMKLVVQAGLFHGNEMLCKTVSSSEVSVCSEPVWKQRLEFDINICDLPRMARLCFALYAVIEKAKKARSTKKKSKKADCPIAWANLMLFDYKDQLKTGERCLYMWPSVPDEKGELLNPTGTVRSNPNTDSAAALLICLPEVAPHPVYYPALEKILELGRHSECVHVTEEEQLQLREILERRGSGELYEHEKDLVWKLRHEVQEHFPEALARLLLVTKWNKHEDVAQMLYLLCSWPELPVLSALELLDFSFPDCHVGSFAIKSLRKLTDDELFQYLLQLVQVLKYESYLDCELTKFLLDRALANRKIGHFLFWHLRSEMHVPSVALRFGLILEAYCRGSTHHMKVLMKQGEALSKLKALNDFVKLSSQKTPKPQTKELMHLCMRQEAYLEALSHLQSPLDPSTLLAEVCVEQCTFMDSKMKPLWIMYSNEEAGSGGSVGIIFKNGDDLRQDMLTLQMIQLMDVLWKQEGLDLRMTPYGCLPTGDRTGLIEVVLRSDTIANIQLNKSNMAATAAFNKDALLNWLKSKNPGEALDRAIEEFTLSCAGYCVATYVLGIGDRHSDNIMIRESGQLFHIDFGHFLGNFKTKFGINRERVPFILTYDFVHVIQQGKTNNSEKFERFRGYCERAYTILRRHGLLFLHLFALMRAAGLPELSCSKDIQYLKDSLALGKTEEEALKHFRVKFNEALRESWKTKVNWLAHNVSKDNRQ
Summary of the method: (§3)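 Treatment lasted 3 h: SUDHL-5 at 1 μM, MOLT-4 at 5 μM. Cells washed twice in cold PBS and lysed. Proteins resolved on 10–12% SDS-PAGE and blotted to PVDF. Probed for p-AKT S473, p-AKT T308, p-S6 and p-4E-BP1, with β-actin as loading control.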

[5] = biological target: T1, Phosphatidylinositol 4,5-bisphosphate 3-kinase catalytic subunit delta isoform (Homo sapiens); experiment: Inhibition of PI3Kdelta in human SU-DHL-5 cells assessed as inhibition of AKT phosphorylation at Thr308 residue at 1 to 5 uM measured after 3 hrs by western blot assay; assay type: cell-based; details: dose 1-5 µM; summary of the method: as §3
[6] = system: SU-DHL-5; experiment: Antiproliferative activity against human SU-DHL-5 cells assessed as cell viability at 10 uM by CellTiter-Glo luminescent cell viability assay (reference value: 100%); assay type: functional; details: read-out: Activity
[7] = system: SU-DHL10; experiment: Induction of apoptosis in human SU-DHL-10 cells assessed as viable cells at 20 uM measured after 24 hrs by AnnexinV-FITC/PI staining based flowcytometry method (reference value: 90%); assay type: functional; details: read-out: Activity; summary of the method: as §2
[8] = Tmax in Sprague-Dawley rat at 3 mg/kg, po measured for 24 hrs by LC-MS/MS analysis; assay type: ADME, organism-based; details: in vivo; summary of the method: as §1
[9] = Toxicity in Balb/c nude mouse xenografted with human MOLT-4 cells assessed as changes in body weight at 10 mg/kg, po administered via gavage qd for 57 days; assay type: organism-based; details: in vivo, 1368 h, dose 10 mg/kg/day, time 57 day
Summary of the method: (§4)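 MOLT-4 cells (2×10^6 in 0.1 mL D-PBS) implanted subcutaneously on the back of BALB/c-nude mice. Once tumours grew, mice were dosed daily by oral gavage at 10 mg/kg for 57 consecutive days. Tumours measured by caliper, with volume = ½ × […]. Body weight was tracked over the same period.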

[10] = Cmax in Sprague-Dawley rat at 3 mg/kg, po measured for 24 hrs by LC-MS/MS analysis; assay type: ADME, organism-based; parameters: route oral, time 24 hrs, dose 3 mg/kg; details: in vivo; summary of the method: as §1
[11] = system: MOLT-4; experiment: Induction of apoptosis in human MOLT-4 cells assessed as necrotic cells at 20 uM measured after 24 hrs by AnnexinV-FITC/PI staining based flowcytometry method (reference value: 0.51%); assay type: functional; summary of the method: as §2
[12] = system: MOLT-4; experiment: Induction of apoptosis in human MOLT-4 cells assessed as early apoptotic cells at 20 uM measured after 24 hrs by AnnexinV-FITC/PI staining based flowcytometry method (reference value: 2.04%); assay type: functional; summary of the method: as §2
[13] = system: MOLT-4; experiment: Antiproliferative activity against human MOLT-4 cells assessed as cell viability at 20 uM by CellTiter-Glo luminescent cell viability assay (reference value: 100%); assay type: functional; details: read-out: Activity
[14] = Cytotoxicity against human MRC5 cells assessed as inhibition of cell viability at 20 uM measured after 48 hrs by MTT assay; assay type: cell-based; details: read-out: INH
Summary of the method: (§5)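 MTT assay in MRC-5 cells seeded at 2×10^6 cells/mL. Compound given in 1% FBS EMEM for 48 h at 37 °C in CO2. MTT solution then added for 3 h at 37 °C. Medium removed and formazan dissolved in DMSO.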

[15] = system: MOLT-4; experiment: Antitumour activity against human MOLT-4 cells xenografted in Balb/c nude mouse assessed as inhibition of tumour growth at 10 mg/kg, po administered via gavage qd for 57 days; assay type: functional; details: dose 10.0 mg/kg/day, time 57.0 day; summary of the method: as §4
[16] = biological target: T1, Phosphatidylinositol 4,5-bisphosphate 3-kinase catalytic subunit delta isoform (Homo sapiens); experiment: Inhibition of PI3Kdelta in human SU-DHL-5 cells assessed as inhibition of AKT phosphorylation at Ser473 residue at 1 to 5 uM measured after 3 hrs by western blot assay; assay type: cell-based; details: dose 1-5 µM; summary of the method: as §3
[17] = system: MOLT-4; experiment: Induction of apoptosis in human MOLT-4 cells assessed as viable cells at 20 uM measured after 24 hrs by AnnexinV-FITC/PI staining based flowcytometry method (reference value: 95.3%); assay type: functional; details: read-out: Activity; summary of the method: as §2
[18] = system: SU-DHL10; experiment: Induction of apoptosis in human SU-DHL-10 cells assessed as late apoptotic cells at 20 uM measured after 24 hrs by AnnexinV-FITC/PI staining based flowcytometry method (reference value: 3.48%); assay type: functional; summary of the method: as §2
[19] = system: MOLT-4; experiment: Induction of apoptosis in human MOLT-4 cells assessed as late apoptotic cells at 20 uM measured after 24 hrs by AnnexinV-FITC/PI staining based flowcytometry method (reference value: 2.17%); assay type: functional; summary of the method: as §2
[20] = biological target: T1, Phosphatidylinositol 4,5-bisphosphate 3-kinase catalytic subunit delta isoform (Homo sapiens); experiment: Inhibition of PI3Kdelta in human MOLT-4 cells assessed as inhibition of AKT phosphorylation at Ser473 residue at 1 to 5 uM measured after 3 hrs by western blot assay; assay type: cell-based; details: dose 1-5 µM; summary of the method: as §3
[21] = system: SU-DHL10; experiment: Induction of apoptosis in human SU-DHL-10 cells assessed as necrotic cells at 20 uM measured after 24 hrs by AnnexinV-FITC/PI staining based flowcytometry method (reference value: 0.2%); assay type: functional; summary of the method: as §2
[22] = system: MRC5; experiment: Cytotoxicity against human MRC5 cells assessed as inhibition of cell viability measured after 48 hrs by MTT assay; assay type: cell-based; details: MRC5, 48 h; summary of the method: as §5

half-life [1]: 2.7 h
AUC(0-t) at 24 h [3]: 202 ng·h/mL
inhibition [4]: Active
inhibition [5]: Active
Tmax [8]: 0.5 h
Cmax [10]: 53 ng/mL
inhibition [16]: Active
inhibition [20]: Active
SMILES: CC[C@H](Nc1ncnc2[nH]cnc12)c1nc2cccc(F)c2c(=O)n1-c1ccccc1 [IDELALISIB]
Activity [2]: 55.7%
viability at 10 µM [6]: 41.3%
viability at 20 µM [7]: 12.2%
Activity [9]: Non-Toxic
Activity [11]: 2.34%
Activity [12]: 19.2%
viability at 20 µM [13]: 74.6%
cytotoxicity at 48 h, 20 µM [14]: 18.4%
inhibition [15]: Active
viability at 20 µM [17]: 56.5%
Activity [18]: 30.4%
Activity [19]: 22%
Activity [21]: 1.7%
IC50 [22]: > 100 µM
